{
  "source": "ChEMBL document CHEMBL1156524",
  "about": "“Profiling the enzymatic properties and inhibition of human complement factor B” (J Biol Chem, 2007)",
  "key": {"Homo sapiens [1]": {"species_on_record": "Homo sapiens", "assay": "Inhibition of human C3bBb convertase assessed as C3 cleavage at 1 mM after 30 mins by 7% gel analysis", "in_short": "(§1)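 Native C3 convertase formed in situ: C3 (10 µg), human factor B (0.5 µg) and factor D (0.05 µg) incubated 30 min at 37 °C in 32 µL PBS pH 7.4 with 1 mM MgCl2 and 154 mM NaCl, plus buffer or inhibitor (0.25–1.0 mM). Cleavage of C3 to C3a read by SDS-PAGE, 2.5 µg C3/well on 7% gel and 5 µg C3/well on 12% gel.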"}, "Homo sapiens [2]": {"species_on_record": "Homo sapiens", "assay": "Inhibition of human C3bBb convertase assessed as C3 cleavage at 1 mM after 30 mins by 12% gel analysis", "in_short": "as §1"}, "Complement factor B [3]": {"biological_target": "T1, Complement factor B (Homo sapiens, UniProt P00751)", "T1 sequence (P00751 whole entry)": "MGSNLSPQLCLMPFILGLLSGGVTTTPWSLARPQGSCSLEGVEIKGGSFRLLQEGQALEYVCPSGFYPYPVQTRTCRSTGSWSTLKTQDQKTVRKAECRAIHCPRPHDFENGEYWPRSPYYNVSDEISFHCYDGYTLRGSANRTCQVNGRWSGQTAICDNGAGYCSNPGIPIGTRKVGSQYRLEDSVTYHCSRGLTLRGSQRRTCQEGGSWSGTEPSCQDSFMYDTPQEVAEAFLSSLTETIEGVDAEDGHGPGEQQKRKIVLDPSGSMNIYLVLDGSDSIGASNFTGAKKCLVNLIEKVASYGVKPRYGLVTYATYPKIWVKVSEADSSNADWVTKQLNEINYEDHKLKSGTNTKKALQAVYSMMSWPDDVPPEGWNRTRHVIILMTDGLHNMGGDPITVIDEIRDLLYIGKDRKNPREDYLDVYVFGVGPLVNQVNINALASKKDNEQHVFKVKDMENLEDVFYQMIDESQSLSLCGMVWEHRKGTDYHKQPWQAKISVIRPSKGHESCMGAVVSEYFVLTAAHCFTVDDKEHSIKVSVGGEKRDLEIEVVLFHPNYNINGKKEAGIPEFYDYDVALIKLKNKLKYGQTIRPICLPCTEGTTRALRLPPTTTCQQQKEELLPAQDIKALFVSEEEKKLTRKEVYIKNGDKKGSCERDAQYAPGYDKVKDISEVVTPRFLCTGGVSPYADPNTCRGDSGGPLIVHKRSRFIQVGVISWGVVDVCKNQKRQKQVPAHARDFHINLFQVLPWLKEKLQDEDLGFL", "assay": "Inhibition of human complement factor B", "in_short": "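Chromogenic assay: 50 nM factor B, 0.5 mM Ac-SHLGLAR-pNA, 100 mM glycine-HCl pH 9.5, 37 °C. Eleven inhibitor concentrations from 1 µM to 1 mM. pNA release monitored at 405 nm; buffer alone as positive control.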"}, "Complement factor B [4]": {"biological_target": "T1, Complement factor B", "assay": "Inhibition of human complement factor B at 100 uM", "in_short": "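Competition format: 50 nM factor B with 100 µM inhibitor and Ac-SHLGLAR-pNA at 0.5, 2.5, 5 or 10 mM, in 100 mM glycine-HCl pH 9.5 at 37 °C. Absorbance increase followed at 405 nm.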"}, "Complement factor B [5]": {"biological_target": "T1, Complement factor B", "assay": "Inhibition of human complement factor B assessed as […] at pH 10.2", "in_short": "(§2)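 Purified factor B 4 µg with C3 10 µg, 3 h at 37 °C in 100 mM glycine-HCl pH 10.2 with 154 mM NaCl. Buffer or inhibitor at 0.01, 0.1, 0.25 or 0.5 mM. C3 cleavage products resolved on 7% and 12% gels.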"}, "Complement factor B [6]": {"biological_target": "T1, Complement factor B", "assay": "Inhibition of human C3 convertase assessed as C3a formation after 30 mins by 7% gel analysis", "in_short": "(§3)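 Convertase (CVF.Bb) preformed from cobra venom factor 12 µg, factor B 8 µg and factor D 0.2 µg in PBS pH 7.4 with 1 mM MgCl2, 1 h at 37 °C, then diluted with PBS containing 20 mM EDTA. C3 10 µg plus convertase incubated 30 min at 37 °C in PBS pH 7.4 with buffer or inhibitor at 0.01–0.5 mM. C3a formation read on gels loaded with 2.5 µg C3/well (7%) or 5.0 µg (12%).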"}, "Complement factor B [7]": {"biological_target": "T1, Complement factor B", "assay": "Inhibition of human C3 convertase assessed as C3a formation after 30 mins by 12% gel analysis", "in_short": "as §3"}, "Homo sapiens [8]": {"species_on_record": "Homo sapiens", "assay": "Inhibition of human C3bBb convertase assessed as C3 cleavage after 30 mins by 7% gel analysis", "in_short": "(§4)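 Native convertase assembled in situ: C3 10 µg, factor B 0.5 µg and factor D 0.05 µg, 30 min at 37 °C in PBS pH 7.4 with 1 mM MgCl2 and 154 mM NaCl. Inhibitor at 0.25, 0.5 and 1.0 mM; leupeptin and PMSF at 1.0 mM as controls. C3 to C3a cleavage read on 7% or 12% gels.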"}, "Homo sapiens [9]": {"species_on_record": "Homo sapiens", "assay": "Inhibition of human C3bBb convertase assessed as C3 cleavage after 30 mins by 12% gel analysis", "in_short": "as §4"}, "Complement factor B [10]": {"biological_target": "T1, Complement factor B", "assay": "Inhibition of human complement factor B assessed as cleavage of C3 convertase to C3b at pH 10.2", "in_short": "as §2"}, "[11]": {"assay": "Inhibition of trypsin mediated cleavage of AcSHLGLAR-pNA", "in_short": "(§5)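 Ac-SHLGLAR-pNA at 0.5 mM final in 10 mM Hepes, 10 mM Tris, 150 mM NaCl, 0.1% PEG, pH 7.4; 150 µL wells; read at 405 nm, 37 °C. Trypsin at 133 nM final, inhibitor at eleven 2-fold dilutions from 26.6 µM, in triplicate. Thrombin at 0.5 U per well, inhibitor at eleven 2-fold dilutions from 666 µM, in duplicate.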"}, "[12]": {"assay": "Inhibition of thrombin mediated cleavage of AcSHLGLAR-pNA", "in_short": "as §5"}},
  "note": "Activity calls are given as the source filed them. No cut-off for these calls is given here. Residues, ends and D or L forms follow the SMILES beside them.",
  "data": [
    {"smiles": "O=S(=O)(F)Cc1ccccc1", "values": [
      {"measurement": "Activity", "setting": "Homo sapiens [1]", "value": "inactive"},
      {"measurement": "Activity", "setting": "Homo sapiens [2]", "value": "inactive"}
    ]},
    {"smiles": "CC(=O)N[C@@H](CO)C(=O)N[C@@H](Cc1cnc[nH]1)C(=O)N[C@@H](CC(C)C)C(=O)NCC(=O)N[C@@H](CC(C)C)C(=O)N[C@@H](C)C(=O)N[C@H](C=O)CCCNC(=N)N", "note": "(Ac-SHLGLAR-aldehyde)", "values": [
      {"measurement": "IC50", "setting": "Complement factor B [3]", "value": 19, "unit": "µM"},
      {"measurement": "Activity", "setting": "Complement factor B [4]", "value": "Dose-dependent effect"},
      {"measurement": "Activity", "setting": "Complement factor B [5]", "value": "Dose-dependent effect"},
      {"measurement": "Activity", "setting": "Complement factor B [6]", "value": "Dose-dependent effect"},
      {"measurement": "Activity", "setting": "Complement factor B [7]", "value": "Dose-dependent effect"},
      {"measurement": "Activity", "setting": "Homo sapiens [8]", "value": "Dose-dependent effect"},
      {"measurement": "Activity", "setting": "Homo sapiens [9]", "value": "Dose-dependent effect"},
      {"measurement": "Activity", "setting": "Complement factor B [10]", "value": "Active"},
      {"measurement": "IC50", "setting": "[11]", "value": 716, "unit": "µM"},
      {"measurement": "IC50", "setting": "[12]", "value": 24, "unit": "µM"}
    ]},
    {"smiles": "CC(=O)N[C@@H](CC(C)C)C(=O)N[C@@H](CC(C)C)C(=O)N[C@H](C=O)CCCNC(=N)N", "values": [
      {"measurement": "Activity", "setting": "Homo sapiens [1]", "value": "inactive"},
      {"measurement": "Activity", "setting": "Homo sapiens [2]", "value": "inactive"}
    ]}
  ]
}
